According to ChEMBL document CHEMBL3865827, “A novel class of ethacrynic acid derivatives as promising drug-like potent generation of anticancer agents with established mechanism of action” (Eur J Med Chem, 2016):
Calls of active or inactive are those of the source. The calls are words filed in the database; no cut-off is given here.

Key:
[1] = Antiproliferative activity against human KB cells after 24 to 72 hrs by MTS assay; format: functional, cell-based
Outline: (§1)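 Cells plated, then dosed 24 h later with compounds in DMSO (1% final; controls DMSO alone), exposed 24 or 72 h. Proliferation inhibition measured as previously reported (MTS/NADH reagent). IC50 from duplicate experiments over 0.5 nM–100 µM. KB grown in D-MEM with 10% fetal calf serum, penicillin, streptomycin, fungizone, 5% CO2; other lines in complete RPMI. EPC are quiescent Cyprinus carpio endothelial progenitor cells.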

[2] = Antiproliferative activity against human HL60 cells after 24 to 72 hrs by MTS assay; format: functional, cell-based; conditions: HL-60; outline: as §1
[3] = test system: KB; assay: Selectivity index, ratio of IC50 for Cyprinus carpio EPC to IC50 for human KB cells
[4] = test system: HL-60; assay: Selectivity index, ratio of IC50 for Cyprinus carpio EPC to IC50 for human HL60 cells
[5] = Antiproliferative activity against Cyprinus carpio EPC after 24 to 72 hrs by MTS assay
[6] = Antiproliferative activity against human MCF7 cells after 24 to 72 hrs by MTS assay; format: functional, cell-based
[7] = Antiproliferative activity against human HCT116 cells after 24 to 72 hrs by MTS assay; format: functional, cell-based; conditions: HCT-116
[8] = Antiproliferative activity against human PC3 cells after 24 to 72 hrs by MTS assay; format: functional, cell-based; conditions: PC-3
[9] = Antiproliferative activity against human SKOV3 cells after 24 to 72 hrs by MTS assay; format: functional, cell-based; conditions: SK-OV-3
[10] = Antiproliferative activity against human OVCAR8 cells after 24 to 72 hrs by MTS assay; format: functional, cell-based; conditions: OVCAR-8
[11] = test system: HCT-116; assay: Induction of necrosis in human HCT116 cells assessed as increase in LDH release at 7 uM after 24 to 48 hrs by fluorescence assay; format: functional, cell-based
[12] = test system: MRC5; assay: Induction of necrosis in human MRC5 SV2 cells assessed as increase in LDH release at 7 uM after 24 to 48 hrs by fluorescence assay; format: functional, cell-based
[13] = Cell cycle arrest in human HL60 cells assessed as accumulation at G0/G1 phase at 2.5 uM after 24 hrs by propidium iodide-staining based FACS analysis (reference value: 43.5 %); format: functional; conditions: HL-60
Outline: (§2)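 HL60 cells, 25,000 per well, exposed 24 and 48 h to 2.5 µM compounds; controls DMSO (1% final). Propidium iodide staining, flow cytometry; fractions in sub-G1, G0/G1, S and G2/M quantified.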

[14] = Cell cycle arrest in human HL60 cells assessed as accumulation at S phase at 2.5 uM after 24 hrs by propidium iodide-staining based FACS analysis (reference value: 48.9 %); format: functional; conditions: HL-60; outline: as §2
[15] = Cell cycle arrest in human HL60 cells assessed as accumulation at G2/M phase at 2.5 uM after 24 hrs by propidium iodide-staining based FACS analysis (reference value: 5.1 %); format: functional; conditions: HL-60; outline: as §2
[16] = Cell cycle arrest in human HL60 cells assessed as accumulation at sub G1 phase at 2.5 uM after 24 hrs by propidium iodide-staining based FACS analysis (reference value: 2.6 %); format: functional; conditions: HL-60; outline: as §2
[17] = Cell cycle arrest in human HL60 cells assessed as accumulation at G0/G1 phase at 2.5 uM after 48 hrs by propidium iodide-staining based FACS analysis (reference value: 43.8 %); format: functional; conditions: HL-60; outline: as §2
[18] = Cell cycle arrest in human HL60 cells assessed as accumulation at S phase at 2.5 uM after 48 hrs by propidium iodide-staining based FACS analysis (reference value: 52.6 %); format: functional; conditions: HL-60; outline: as §2
[19] = Cell cycle arrest in human HL60 cells assessed as accumulation at G2/M phase at 2.5 uM after 48 hrs by propidium iodide-staining based FACS analysis (reference value: 2.2 %); format: functional; conditions: HL-60; outline: as §2
[20] = Cell cycle arrest in human HL60 cells assessed as accumulation at sub G1 phase at 2.5 uM after 48 hrs by propidium iodide-staining based FACS analysis (reference value: 1.4 %); format: functional; conditions: HL-60; outline: as §2
[21] = Cytotoxicity against human HL60 cells assessed as reduction in cell viability after 24 hrs by MTS assay; format: functional, cell-based; conditions: HL-60, 24 h
[22] = test system: KB; assay: Induction of necrosis in human KB cells assessed as increase in LDH release at 7 uM after 24 to 48 hrs by fluorescence assay; format: functional, cell-based
[23] = test system: HL-60; assay: Antiproliferative activity against human HL60 cells at 7 uM after 24 hrs by viacount-reagent based FACS analysis
[24] = test system: HL60 (Homo sapiens); assay: Effect on 24 hrs pretreated human HL60 cells assessed as reduction in endogenous GSH content at 7 uM measured for 60 mins by fluorescence assay; conditions: HL-60

With `C=C(CC)C(=O)c1ccc(OCC(=O)NCCc2ccc(OP(=O)(OCC)OCC)cc2)c(Cl)c1Cl` the IC50 [1] was 800 nM, the IC50 [2] was 1100 nM and the “Ratio IC50” value [3] was 4. For the same compound, the “Ratio IC50” value [4] was 2.9 and the IC50 [5] was 3.2 µM.

For `C=C(CC)C(=O)c1ccc(OCC(=O)NCCc2ccc(OP(=O)(OCC)OCC)c(OC)c2)c(Cl)c1Cl`, the IC50 [1] was 700 nM, the IC50 [2] was 800 nM and the “Ratio IC50” value [3] was 3.2. The “Ratio IC50” value [4] was 2.8 and the IC50 [5] was 2.3 µM.

For `C=C(CC)C(=O)c1ccc(OCC(=O)NCCc2ccc(OP3(=O)OCCC(c4cccc(Cl)c4)O3)cc2)c(Cl)c1Cl` (configuration not stated), the IC50 [1] was 700 nM, the IC50 [2] was 900 nM and the “Ratio IC50” value [3] was 3.1. For the same compound, the “Ratio IC50” value [4] was 2.4 and the IC50 [5] was 2.2 µM.

For `C=C(CC)C(=O)c1ccc(OCC(=O)NCCc2ccc(OP(=O)(OC)OC)cc2)c(Cl)c1Cl`, the IC50 [1] was 400 nM, the IC50 [2] was 1200 nM and the IC50 [6] was 900 nM. For the same compound, the IC50 [7] was 1500 nM, the IC50 [8] was 800 nM and the IC50 [9] was 2800 nM. The IC50 [10] was 1500 nM, the “Ratio IC50” value [3] was 1.75 and the “Ratio IC50” value [4] was 0.58. For the same compound, the IC50 [5] was 0.7 µM.

In the case of `C=C(CC)C(=O)c1ccc(OCC(=O)N2CCN(c3ccc(OP4(=O)OCCC(c5cccc(Cl)c5)O4)cc3)CC2)c(Cl)c1Cl` (configuration not stated), the IC50 [1] is reported as 400 nM, the IC50 [2] is reported as 900 nM and the “Ratio IC50” value [3] is reported as 21. The “Ratio IC50” value [4] was 8.7 and the IC50 [5] was 7.8 µM.

With `C=C(CC)C(=O)c1ccc(OCC(=O)N2CCN(c3ccc(OP(=O)(OCC)OCC)cc3)CC2)c(Cl)c1Cl` the IC50 [1] was 300 nM, the IC50 [2] was 500 nM and the “Ratio IC50” value [3] was 9.3. The “Ratio IC50” value [4] was 5.6 and the IC50 [5] was 2.8 µM.

With `C=C(CC)C(=O)c1ccc(OCC(=O)N2CCN(c3ccc(OC)cc3)CC2)c(Cl)c1Cl` the IC50 [1] was 400 nM, the IC50 [2] was 800 nM and the Activity [11] was “Active”. The Activity [12] was “Active”, the “Ratio IC50” value [3] was 9 and the “Ratio IC50” value [4] was 4.5. The IC50 [5] was 3.6 µM.

In the case of `CCC(C)C(=O)c1ccc(OCC(=O)N2CCN(c3ccc(OC)cc3)CC2)c(Cl)c1Cl` (configuration not stated), the Activity [11] is reported as “Active” and the Activity [12] is reported as “Active”.

`C=C(CC)C(=O)c1ccc(OCC(=O)N2CCN(c3ccc(OP(=O)(OC)OC)cc3)CC2)c(Cl)c1Cl` showed an IC50 [1] of 170 nM, an IC50 [2] of 800 nM and an IC50 [6] of 500 nM. It also gave an IC50 [7] of 800 nM, an IC50 [8] of 1100 nM and an IC50 [9] of 2200 nM. For the same compound, the IC50 [10] was 1400 nM, the “Ratio IC50” value [3] was 17 and the “Ratio IC50” value [4] was 3.6. The IC50 [5] was 2.9 µM.

With `C=C(CC)C(=O)c1ccc(OCC(=O)NCCc2ccc(OP3(=O)OCCCO3)cc2)c(Cl)c1Cl` the IC50 [1] was 500 nM, the IC50 [2] was 1200 nM and the “Ratio IC50” value [3] was 6.8. For the same compound, the “Ratio IC50” value [4] was 2.8 and the IC50 [5] was 3.4 µM.

In the case of `CCC(C)C(=O)c1ccc(OCC(=O)N2CCN(c3ccc(O)cc3)CC2)c(Cl)c1Cl` (configuration not stated), the Activity [11] is reported as “Active” and the Activity [12] is reported as “Active”.

With `CCC(C)C(=O)c1ccc(OCC(=O)NCCc2ccc(O)cc2)c(Cl)c1Cl` (configuration not stated) the Activity [11] was “Active”, the Activity [12] was “Active” and the Activity [13] was 42.1%. It also gave an Activity [14] of 46.7%, an Activity [15] of 7.9% and an Activity [16] of 3.3%. It also gave an Activity [17] of 51.7%, an Activity [18] of 41.9% and an Activity [19] of 2.2%. It also gave an Activity [20] of 4.2%.

In the case of `C=C(CC)C(=O)c1ccc(OCC(=O)NCCc2ccc(O)c(OC)c2)c(Cl)c1Cl`, the IC50 [1] is reported as 800 nM, the IC50 [2] is reported as 1600 nM and the IC50 [21] is reported as 2600 nM. The Activity [22] was “Active”, the Activity [11] was “Active” and the Activity [12] was “Active”. For the same compound, the “Ratio IC50” value [3] was 5.6, the “Ratio IC50” value [4] was 2.8 and the IC50 [5] was 4.5 µM. For the same compound, the Activity [23] was “Active” and the GSH reduction activity [24] was “Active”.

With `C=C(CC)C(O)c1ccc(OCC(=O)NCCc2ccc(O)cc2)c(Cl)c1Cl` (configuration not stated) the Activity [11] was “Active”, the Activity [12] was “Active” and the Activity [13] was 42.3%. It also gave an Activity [14] of 50.5%, an Activity [15] of 5.2% and an Activity [16] of 2%. It also gave an Activity [17] of 51.9%, an Activity [18] of 41.5% and an Activity [19] of 0.6%. For the same compound, the Activity [20] was 6.1%.
